Converted amounts (≈) assume the structure as drawn.
Experiments:
Format in all cases: functional
Staphylococcus aureus = test: Antibacterial activities against Staphylococcus aureus ATCC 2943 after 16 to 24 hrs by twofold serial dilution method
In short: (§1)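 Agar twofold serial dilution; compounds from DMF stock. Inoculum about 10⁷ CFU/ml taken from log-phase broth culture. Plates in triplicate, incubated at 37 °C for 16–24 h. Azinomycin run under the same conditions as control drug. MIC = lowest concentration giving no visible growth.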

Brevundimonas diminuta = test: Antibacterial activities against Pseudomonas diminuta MTCC 3361 after 16 to 24 hrs by twofold serial dilution method; in short: as §1
Escherichia coli = test: Antibacterial activities against Escherichia coli ATCC 13067 after 16 to 24 hrs by twofold serial dilution method; in short: as §1
Bacillus subtilis = test: Antibacterial activities against Bacillus subtilis ATCC 6633 after 16 to 24 hrs by twofold serial dilution method; conditions: for MIC: Bacillus subtilis, ATCC 6633; in short: as §1

| SMILES | -logMIC (Staphylococcus aureus) | -logMIC (Brevundimonas diminuta) | -logMIC (Escherichia coli) | -logMIC (Bacillus subtilis) | MIC (Bacillus subtilis) |
| --- | --- | --- | --- | --- | --- |
| CCOC(=O)C1(C(C)=O)C(c2ccc(N(C)C)cc2)N1c1ccc(/N=N/c2ccccc2)cc1 (stereo not drawn) | 4.079 | 4.128 | 4.046 | 4.154 | 0.0701 ng/mL (≈ 0.154 nM) |
| CCOC(=O)C1(C(C)=O)C(c2ccc(N(C)C)cc2)N1c1ccc(/N=N/c2cccc(Cl)c2)cc1 (stereo not drawn) | 4.329 | 4.412 | 4.276 | 4.46 | 0.0347 ng/mL (≈ 0.0706 nM) |
| CCOC(=O)C1(C(C)=O)C(c2ccc(N(C)C)cc2)N1c1ccc(/N=N/c2cccc(C(=O)O)c2)cc1 (stereo not drawn) | 4.398 | 4.495 | 4.337 | 4.553 | 0.028 ng/mL (≈ 0.0559 nM) |
| CCOC(=O)C1(C(C)=O)C(c2ccc(N(C)C)cc2)N1c1ccc(/N=N/c2ccccc2OC)cc1 (stereo not drawn) |  | 4.421 |  |  |  |
| CCOC(=O)C1(C(C)=O)C(c2ccc(N(C)C)cc2)N1c1ccc(/N=N/c2cccc(OC)c2)cc1 (stereo not drawn) | 4.431 | 4.54 | 4.364 | 4.607 | 0.0247 ng/mL (≈ 0.0508 nM) |
| CCOC(=O)C1(C(C)=O)C(c2ccc(N(C)C)cc2)N1c1ccc(/N=N/c2cccc([N+](=O)[O-])c2)cc1 (stereo not drawn) | 4.469 | 4.586 | 4.399 | 4.658 | 0.022 ng/mL (≈ 0.0438 nM) |
| CCOC(=O)C1(C(C)=O)C(c2ccc(N(C)C)cc2)N1c1ccc(/N=N/c2ccc(C)cc2)cc1 (stereo not drawn) |  | 4.591 |  |  |  |
| CCOC(=O)C1(C(C)=O)C(c2ccc(N(C)C)cc2)N1c1ccc(/N=N/c2cccc(C)c2)cc1 (stereo not drawn) | 4.292 | 4.371 | 4.241 | 4.442 | 0.0361 ng/mL (≈ 0.0768 nM) |
| CCOC(=O)C1(C(C)=O)C(c2ccc(N(C)C)cc2)N1c1ccc(/N=N/c2ccc(O)cc2)cc1 (stereo not drawn) | 4.13 | 4.183 | 4.094 | 4.212 | 0.0614 ng/mL (≈ 0.13 nM) |
| CCOC(=O)C1(C(C)=O)C(c2ccc(N(C)C)cc2)N1c1ccc(/N=N/c2ccc([N+](=O)[O-])cc2)cc1 (stereo not drawn) | 4.445 | 4.524 | 4.378 | 4.586 | 0.0259 ng/mL (≈ 0.0517 nM) |
| CCOC(=O)C1(C(C)=O)C(c2ccc(N(C)C)cc2)N1c1ccc(/N=N/c2cccc(Br)c2)cc1 (stereo not drawn) |  | 4.378 |  |  |  |
| CCOC(=O)C1(C(C)=O)C(c2ccc(N(C)C)cc2)N1c1ccc(/N=N/c2ccc(C(=O)O)cc2)cc1 (stereo not drawn) | 4.357 | 4.444 | 4.301 | 4.495 | 0.032 ng/mL (≈ 0.0639 nM) |
| CCOC(=O)C1(C(C)=O)C(c2ccc(N(C)C)cc2)N1c1ccc(/N=N/c2cccc(O)c2)cc1 (stereo not drawn) | 4.155 | 4.212 | 4.118 | 4.243 | 0.0571 ng/mL (≈ 0.121 nM) |
| CCOC(=O)C1(C(C)=O)C(c2ccc(N(C)C)cc2)N1c1ccc(/N=N/c2ccc(Cl)cc2)cc1 (stereo not drawn) | 4.276 | 4.348 | 4.228 | 4.39 | 0.0407 ng/mL (≈ 0.083 nM) |

From ChEMBL document CHEMBL1152835, “Synthesis and QSAR modeling of 2-acetyl-2-ethoxycarbonyl-1-[4(4'-arylazo)-phenyl]-N,N-dimethylaminophenyl aziridines as potential antibacterial agents” (2009)
